# High-throughput results: PubChem BioAssay, Broad Institute
# KDM4C inh = KDM4C (human) demethylase inhibition; Q9H3R0; GST-KDM4C 2-372, H3K9me3 peptide, LANCE TR-FRET; inhibition, % at 12.5 µM; hit rate 0.15% among 96,000; AID 720574;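 active means mean replicate inhibition above about 25%, with at least 55% of replicates also reaching it, limit read from the data, passing the limit was not always enough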
# Target sequence (Q9H3R0 2-372 limits assumed): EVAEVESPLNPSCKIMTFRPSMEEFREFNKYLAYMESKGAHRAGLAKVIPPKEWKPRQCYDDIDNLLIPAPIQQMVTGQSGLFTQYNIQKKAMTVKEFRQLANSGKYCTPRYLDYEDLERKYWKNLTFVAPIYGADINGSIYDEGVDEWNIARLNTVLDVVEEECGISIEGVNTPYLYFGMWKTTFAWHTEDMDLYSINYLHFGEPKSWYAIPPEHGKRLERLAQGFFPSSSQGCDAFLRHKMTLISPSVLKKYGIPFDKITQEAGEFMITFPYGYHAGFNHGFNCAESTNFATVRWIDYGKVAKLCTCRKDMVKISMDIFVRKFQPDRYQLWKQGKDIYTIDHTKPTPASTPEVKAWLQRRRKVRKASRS
#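 material = GST-tagged GASC-1 (JMJD2C) catalytic fragment, aa 2-372 | amount = enzyme final amount 10 nM | medium = HEPES buffer, pH 7.5, plus ascorbate | also added = H3K9me3 peptide substrate, Fe(II), 2-oxoglutarate | dosing = single dose | times = 30 min demethylation and 1 h detection at room temperature | detection = LANCE TR-FRET | read-out basis = Fall in 671/618 emission ratio as inhibition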
# Pf Dd2 inh = blocks growth of Plasmodium falciparum Dd2 parasites | P. falciparum Dd2 growth, SYBR Green, 72 h; active compounds read low | activity change, % at 10 µM | hit rate 2.3% among 94,000 | AID 1159554; in the data active means activity change below about -80%
# IDH1 mut inh = IDH1 R132H (human) inhibition. AID 624101. IDH1 R132H reductase, diaphorase/resazurin fluorescence, 60 min. hit rate 0.18% among 70,000. inhibition, % at 10 µM; in the data active means inhibition above about 34%
# Hits are given with their value; - = inactive; ? = inconclusive; . = not tested or not shown; ! = repeats disagree. The sample as a whole holds a higher share of hits than the screen did.
SMILES,KDM4C inh,Pf Dd2 inh,IDH1 mut inh
C[C@H](CO)N1C[C@H](C)[C@H](CN(C)C(=O)NC2CCCCC2)OCCCC[C@H](C)Oc2ccc(NC(=O)Nc3ccccc3)cc2C1=O,-,-,.
COc1ccc(NC(=O)Nc2ccc3c(c2)CC(=O)N([C@@H](C)CO)C[C@@H](C)[C@H](CN(C)CC2CCCCC2)O3)cc1,-,-90.4,-
C[C@H](CO)N1C[C@H](C)[C@H](CN(C)C(=O)c2ccncc2)OCc2cn(nn2)CCCC1=O,-,-,.
COCCNC(=O)C[C@H]1C[C@H]2c3cc(NC(=O)c4ccc5c(c4)OCO5)ccc3O[C@H]2[C@@H](CO)O1,54,-,-
Cc1ccc(S(=O)(=O)Nc2ccc3c(c2)C(=O)N([C@@H](C)CO)C[C@H](C)[C@@H](CN(C)C(=O)Cc2ccccc2)OCCCC[C@@H](C)O3)cc1,-,-,-
O=S(=O)(c1ccc(-c2ccccc2)cc1)N1C[C@@H]2N[C@H](C1)C2c1ccc(-c2cncnc2)cc1 (stereo not given in full),-,-,.
CC(C)CC#Cc1ccc2c(c1)O[C@@H](CN(C)C(=O)c1cccnc1)[C@@H](C)CN([C@@H](C)CO)S2(=O)=O,47,-,39
COc1ccc(NC(=O)N2C[C@H](O)COC[C@@H]3O[C@H](CC(=O)N4CCOCC4)CC[C@H]32)cc1,-,-,.
C[C@@H]1CCCCO[C@H](CN(C)S(=O)(=O)c2ccc(F)cc2)[C@@H](C)CN([C@@H](C)CO)C(=O)c2cc(NC(=O)Nc3ccc(C(F)(F)F)cc3)ccc2O1,-,-85,.
C[C@H](CO)N1C[C@H](C)[C@@H](CN(C)C(=O)Nc2ccccc2)Oc2ccc(NS(C)(=O)=O)cc2C1=O,.,-,-
C[C@@H]1CN([C@@H](C)CO)C(=O)c2cc(C3=CCCCC3)cnc2O[C@@H]1CN(C)Cc1cccc(F)c1,-,-,-
O=C(NCC1CCCCC1)[C@@H]1[C@@H](CO)[C@@H]2Cn3c(ccc(-c4cncnc4)c3=O)[C@H]1N2,-,.,.
COc1ccccc1S(=O)(=O)N(C)C[C@H]1OCc2ccccc2-c2c(n(C)c3ccccc23)C(=O)N([C@H](C)CO)C[C@@H]1C,-,-85,.
CC(=O)c1ccc(NC(=O)CSc2nc(N)cc(=O)[nH]2)cc1,.,.,-
C[C@H](CO)N1C[C@H](C)[C@@H](CN(C)C(=O)Nc2cccc3ccccc23)OCCCC[C@H](C)Oc2ccc(NC(=O)Cc3ccccc3)cc2C1=O,-,?,-
C[C@@H]1CCCCO[C@H](CN(C)C(=O)Nc2ccc(F)cc2)[C@H](C)CN([C@@H](C)CO)C(=O)c2cc(NC(=O)C3CCCCC3)ccc2O1,-,-,-
COc1ccc(NC(=O)Nc2ccc3c(c2)CC(=O)N([C@H](C)CO)C[C@@H](C)[C@@H](CN(C)Cc2ccc(-c4ccccc4)cc2)O3)cc1,-,-,.
C[C@H](CO)N1C[C@H](C)[C@@H](CN(C)C(=O)C2CC2)OCc2cn(nn2)CCCC1=O,.,-,-
O=C(NCC(F)(F)F)[C@@H]1[C@@H](CO)[C@@H]2Cn3c(ccc(-c4cccnc4)c3=O)[C@@H]2N1Cc1ccncc1,38,-,.
COc1ccc2c3c([nH]c2c1)[C@@H](CO)NCC31CCN(S(=O)(=O)c2cccs2)CC1,-,-,.
C[C@@H]1CN([C@@H](C)CO)C(=O)c2cc(C#C[C@@H](C)O)cnc2O[C@@H]1CN(C)C(=O)c1ccc(F)cc1,-,-,.
Cc1ccc(S(=O)(=O)N(C)C[C@@H]2OCCCC[C@@H](C)Oc3ccc(NC(=O)Nc4ccc5c(c4)OCO5)cc3C(=O)N([C@H](C)CO)C[C@@H]2C)cc1,-,-82,-
CO[C@@H]1CN(C)C(=O)c2cc(NC(=O)c3ccc(Oc4ccccc4)cc3)ccc2OC[C@H](C)NC[C@H]1C,-,-,-
Cc1cccc(S(=O)(=O)N(C)C[C@@H]2OCc3ccccc3-c3c(n(C)c4ccccc34)C(=O)N([C@@H](C)CO)C[C@H]2C)c1,-,-81.5,.
O=C(O)C[C@@H]1C[C@@H]2c3cc(NS(=O)(=O)c4ccccc4)ccc3O[C@@H]2[C@@H](CO)O1,-,-,.
CO[C@H]1CN(C)C(=O)c2ccc(NC(=O)NC(C)C)cc2OC[C@H](C)N(Cc2ccccc2)C[C@H]1C,-,-,-
CO[C@@H]1CC[C@@H]2CCN(C)C(=O)[C@@H](C)CN(C)C(=O)c3cc(C#N)ccc3OC[C@H]1O2,-,.,.
